ChEMBL document CHEMBL2040750, “Hybrids of ravuconazole: synthesis and biological evaluation” (2012)
Values after ≈ are worked out from the molar mass of the structure shown. Active and inactive are the calls of the source. No cut-off for these calls is given here.

How the values were obtained:
Type in all cases: functional
[1] = tested on: Bacillus subtilis; experiment: Antibacterial activity Bacillus subtilis NCIM 2250 at 100 ug/disc by agar-well diffusion assay
Procedure, shortened: (§1)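 Agar-well diffusion screen against standard strains. Zone of inhibition is the read-out. Chloramphenicol, nystatin and ravuconazole were run as positive controls.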

[2] = tested on: Pseudomonas aeruginosa; experiment: Antibacterial activity Pseudomonas aeruginosa NCIM 2036 after 24 hrs by NCCLS method
Procedure, shortened: (§2)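 Broth microdilution MIC per NCCLS. Compounds dissolved in DMSO, serially diluted in growth medium, incubated at 37 °C. Read at 24 h for bacteria and 24–72 h for fungi. MIC90 taken as the first well with about 90% growth reduction relative to the drug-free well.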

[3] = tested on: Staphylococcus aureus; experiment: Antibacterial activity Staphylococcus aureus NCIM 2079 at 100 ug/disc by agar-well diffusion assay; conditions: for zone of inhibition at 100 µg/disc: read-out: DIZ; procedure, shortened: as §1
[4] = tested on: Escherichia coli; experiment: Antibacterial activity Escherichia coli NCIM 2109 after 24 hrs by NCCLS method; procedure, shortened: as §2
[5] = tested on: Staphylococcus aureus; experiment: Antibacterial activity Staphylococcus aureus NCIM 2079 after 24 hrs by NCCLS method; procedure, shortened: as §2
[6] = tested on: Candida albicans; experiment: Antifungal activity Candida albicans NCIM 3471 after 24 to 72 hrs by NCCLS method; procedure, shortened: as §2
[7] = tested on: Escherichia coli; experiment: Antibacterial activity Escherichia coli NCIM 2109 at 100 ug/disc by agar-well diffusion assay; conditions: for zone of inhibition at 100 µg/disc: read-out: DIZ; procedure, shortened: as §1
[8] = tested on: Bacillus subtilis; experiment: Antibacterial activity Bacillus subtilis NCIM 2250 after 24 hrs by NCCLS method; procedure, shortened: as §2
[9] = tested on: Pseudomonas aeruginosa; experiment: Antibacterial activity Pseudomonas aeruginosa NCIM 2036 at 100 ug/disc by agar-well diffusion assay; conditions: for zone of inhibition at 100 µg/disc: read-out: DIZ; procedure, shortened: as §1
[10] = tested on: Candida albicans; experiment: Antifungal activity Candida albicans NCIM 3471 at 100 ug/disc by agar-well diffusion assay; conditions: for zone of inhibition at 100 µg/disc: read-out: DIZ; procedure, shortened: as §1
[11] = tested on: Aspergillus niger; experiment: Antifungal activity Aspergillus niger NCIM 545 after 24 to 72 hrs by NCCLS method; procedure, shortened: as §2
[12] = tested on: Aspergillus niger; experiment: Antifungal activity Aspergillus niger NCIM 545 at 100 ug/disc by agar-well diffusion assay; conditions: for zone of inhibition at 100 µg/disc: read-out: DIZ; procedure, shortened: as §1

SMILES | diameter of the inhibition zone (DIZ) [1] | MIC [2] | diameter of the inhibition zone (DIZ) [3] | MIC ([4]; NCIM 2109, 24 h) [µg/mL] | MIC [5] | MIC [6] | zone of inhibition at 100 µg/disc [7] [mm] | MIC [8] | diameter of the inhibition zone (DIZ) [9] | zone of inhibition at 100 µg/disc [10] [mm] | MIC [11] | zone of inhibition at 100 µg/disc [12] [mm] | MIC ([2]; NCIM 2036, 24 h) [µg/mL] | diameter of the inhibition zone (DIZ) [7] | zone of inhibition at 100 µg/disc [9] [mm] | diameter of the inhibition zone (DIZ) [10] | diameter of the inhibition zone (DIZ) [12] | MIC [4] | zone of inhibition at 100 µg/disc [3] [mm] | MIC ([5]; NCIM 2079, 24 h) [µg/mL]
Brc1ccc(/C(Cn2cncn2)=N\Nc2nc(-c3ccc(Br)cc3)cs2)cc1 | inactive | inactive | inactive | > 64 | inactive | > 64 µg/mL | 10.9 | inactive | inactive | 13.9 | > 64 µg/mL | 15.3 |  |  |  |  |  |  |  | 
Fc1ccc(/C(Cn2cncn2)=N\Nc2nc(-c3ccc(Br)cc3)cs2)cc1 | inactive |  | inactive | 64 (≈ 140 µM) | inactive | 64 µg/mL (≈ 140 µM) |  | inactive |  | 14.8 | 64 µg/mL (≈ 140 µM) | 15.8 | 32 (≈ 70 µM) | inactive | 18.2 |  |  |  |  | 
O=[N+]([O-])c1ccc(-c2csc(N/N=C(/Cn3cncn3)c3ccc(Br)cc3)n2)cc1 | inactive | inactive | inactive | > 64 | inactive | inactive | 14 | inactive | inactive |  | inactive |  |  |  |  | inactive | inactive |  |  | 
O=[N+]([O-])c1ccc(-c2csc(N/N=C(/Cn3cncn3)c3cc(C(F)(F)F)cc(C(F)(F)F)c3)n2)cc1 | inactive | inactive | inactive |  | inactive | inactive | 11.1 | inactive | inactive |  | inactive |  |  |  |  | inactive | inactive | inactive |  | 
FC(F)(F)c1cc(-c2csc(N/N=C(/Cn3cncn3)c3ccc(Cl)cc3)n2)cc(C(F)(F)F)c1 | inactive |  |  | > 64 |  | 32 µg/mL (≈ 60.3 µM) | 15.6 | inactive |  | 20.7 | > 64 µg/mL | 8.66 | 32 (≈ 60.3 µM) |  | 26.1 |  |  |  | 11.2 | > 64
O=[N+]([O-])c1ccc(/C(Cn2cncn2)=N\Nc2nc(-c3ccc(Br)cc3)cs2)cc1 | inactive |  | inactive | > 64 | inactive | inactive | 11 | inactive |  |  | inactive |  | 64 (≈ 132 µM) |  | 19.8 | inactive | inactive |  |  | 
Clc1ccc(/C(Cn2cncn2)=N\Nc2nc(-c3ccc(Br)cc3)cs2)cc1 | inactive |  |  |  |  | inactive |  | inactive |  |  | 64 µg/mL (≈ 135 µM) | 18.6 | 32 (≈ 67.5 µM) | inactive | 23.9 | inactive |  | inactive | 19.1 | 64 (≈ 135 µM)
FC(F)(F)c1cc(/C(Cn2cncn2)=N\Nc2nc(-c3ccc(Cl)cc3)cs2)cc(C(F)(F)F)c1 | inactive |  | inactive | > 64 | inactive | 32 µg/mL (≈ 60.3 µM) | 13.2 | inactive |  | 17.6 | 16 µg/mL (≈ 30.1 µM) | 19.1 | 32 (≈ 60.3 µM) |  | 26.8 |  |  |  |  | 
FC(F)(F)c1cc(-c2csc(N/N=C(/Cn3cncn3)c3ccc(Br)cc3)n2)cc(C(F)(F)F)c1 | inactive | inactive | inactive | > 64 | inactive | > 64 µg/mL | 11.4 | inactive | inactive | 13.9 | > 64 µg/mL | 10.9 |  |  |  |  |  |  |  | 
